For data set [1], the system named is mouse colonic crypt cultures (WT). Briefly: Total GLP-1 release from primary colonic crypt cultures, WT mice. The class given is cell-based. Particulars: 1 μM ligand, 2 h, relative to basal (vehicle). Put shortly:
(§1)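 Colonic crypts from male C57BL/6 littermates were collagenase-digested and seeded on Matrigel. […] Next day, cells were exposed to ligands for 2 h at 37 °C, in triplicate, in standard solution with 0.1% fatty-acid-free BSA and 10 mM glucose. Synthetic ligands were in DMSO; ALA was BSA-complexed at 6:1 molar. Total GLP-1 was measured by electrochemiluminescent immunoassay, expressed as fold over vehicle basal.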

For data set [2], the target named is T1, human GPR40 (Homo sapiens, UniProt O14842). The class given is binding.
T1 sequence (O14842 whole entry): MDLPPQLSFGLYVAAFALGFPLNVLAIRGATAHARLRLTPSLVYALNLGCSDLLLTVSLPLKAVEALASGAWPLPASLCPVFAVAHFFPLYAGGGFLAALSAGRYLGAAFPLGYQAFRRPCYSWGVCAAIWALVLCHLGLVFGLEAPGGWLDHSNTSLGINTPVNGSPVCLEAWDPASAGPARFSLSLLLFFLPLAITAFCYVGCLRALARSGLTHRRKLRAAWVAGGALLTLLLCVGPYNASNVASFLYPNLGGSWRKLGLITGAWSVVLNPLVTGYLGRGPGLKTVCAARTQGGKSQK
The test system of data set [3] is mouse colonic crypt cultures GPR40 (−/−). Briefly: Total GLP-1 release from primary colonic crypt cultures, Gpr40 KO mice. The class given is cell-based. The conditions noted are these: 1 μM ligand, 2 h, relative to basal (vehicle). Put shortly: as §1
A further data set can be described thus: PK experiments. Particulars: mouse, in vivo, po, 30 mg/kg.
For data set [4], the target named is T1, human GPR40. Format: binding. The source holds these as a separate data set.
For data set [5], the target named is T1, human GPR40. Put plainly: cAMP accumulation assay in transiently transfected COS-7 cells. The class given is cell-based. The conditions noted are these: for Stimulation of cAMP accumulation (in words): COS-7 transfected with GPR40. Background: Changes in cAMP serve as a functional read-out for many G protein-coupled receptors.
Data set [6] has as its target T1, human GPR40. Briefly: IP turnover assay in transiently transfected COS-7 cells. Particulars: for Emax: COS-7, read-out: IP3 (in vitro) Emax. Format: cell-based.
The test system of a further data set is plasma GLP-1. Put plainly: Plasma total GLP-1 after oral gavage in fasted mice. Format: in vivo, mouse. Particulars: 30 mg/kg oral, 30 min, overnight fasted mice; vehicle about 5 pmol/L.
For a further data set, the system named is plasma GIP. Briefly: Plasma GIP after oral gavage in fasted mice. The class given is in vivo, mouse. Particulars: 30 mg/kg oral, 30 min, overnight fasted mice.
For data set [7] the following is noted: phase-II studies, cited from earlier work.

Structures are written as SMILES. Read-outs that look alike come from different tables or passages of the source.

For the compound `CC(C)c1noc(C2CCN(c3ncnc(Nc4ccc(S(C)(=O)=O)cc4F)c3[N+](=O)[O-])CC2)n1` [AR231453], the “tGLP-1 (ex vivo) release, WT” value in data set [1] came to 4.7 ± 0.3 fold change.

Broadly, the IC50 is the concentration that gives 50% inhibition. The term Cmax denotes the maximum level reached in the sampled fluid or tissue. In general, EC50 refers to the concentration at which the effect is half-maximal. A high value points to a less potent agent. One may read the Emax as the maximal effect, on the per cent scale that the assay sets. Turning to `COc1ccc(F)c(-c2ccc(COc3cccc([C@@H](CC(=O)O)C4CC4)c3)cc2C2=CCCC2(C)C)c1` [AM-1638], on human GPR40 [2], the “Binding (in vitro) [3H]L358: positive or negative competitive binding” value is recorded as “(neg)” and 0.026 µM corresponded to half-maximal inhibition (IC50). Besides, in data set [1], the “tGLP-1 (ex vivo) release, WT” value came out at 3.0 ± 0.54 fold change. Moreover, the “tGLP-1 (ex vivo) release, GPR40 (−/−)” value in data set [3] is reported as 1.1 ± 0.07 fold change. In “PK experiments”, this compound had a Cmax of 11 µM. At human GPR40 [4], the “Binding (in vitro) [3H]AM-1638: positive or negative competitive binding” value was “(pos)” and half-maximal inhibition (IC50) required 0.029 µM. Besides, the “Stimulation of cAMP accumulation (in words)” value (shortened to “Stimulation”) at human GPR40 [5] is listed as “stimulated cAMP accumulation robustly”. The “cAMP potency, fold lower than the potency for IP-accumulation” value on human GPR40 [5] (cAMP EC50 versus IP EC50) stood at 7 fold. Further, on human GPR40 [6], a half-maximal effect (EC50) was put at 0.0251 µM and the Emax turned out to be 170 ± 14%. In addition, the “Plasma GLP-1, median of all experiments” value in the data set with plasma GLP-1 amounted to 29 pmol/L. The “Plasma GIP, median of all experiments” value in the data set with plasma GIP (vehicle 53 pmol/L) stood at 383 pmol/L.

Take `CC/C=C\C/C=C\C/C=C\C/C=C\C/C=C\C/C=C\CCC(=O)O` [DHA, docosahexaenoic acid]: on human GPR40 [5], the EC50 was greater than 1000 µM and the “Stimulation” value is recorded as “not able to stimulate cAMP accumulation meaningfully”. For the same compound, on human GPR40 [6], the concentration for a half-maximal effect (EC50) turned out to be 12 µM and the Emax stood at 56 ± 6%.

With `Cc1cc(OCCCS(C)(=O)=O)cc(C)c1-c1cccc(COc2ccc3c(c2)OC[C@H]3CC(=O)O)c1` [TAK-875, fasiglifam], at human GPR40 [2], the “Binding (in vitro) [3H]L358: positive or negative competitive binding” value was “(pos)”. In addition, the “tGLP-1 (ex vivo) release, WT” value in data set [1] was 1.5 ± 0.08 fold change. Further, the “tGLP-1 (ex vivo) release, GPR40 (−/−)” value in [3] turned out to be 1.1 ± 0.12 fold change. This compound registered a Cmax in the data set “PK experiments” of 2 µM. Also, the “Binding (in vitro) [3H]AM-1638: positive or negative competitive binding” value on human GPR40 [4] is recorded as “(neg)”. Further, the “Stimulation” value at human GPR40 [5] is “no or very limited stimulation of cAMP production”. On human GPR40 [6], the Emax turned out to be 98 ± 4%. The “Plasma GLP-1, median of all experiments” value in the data set on plasma GLP-1 is 10.8 pmol/L. For the same compound, the “Effect on HbA1c” value in data set [7] (without signs of hypoglycemia) is reported as “decreased HbA1c as efficiently as sulfonylurea”. Also, the “Effect on plasma GLP-1” value in [7] was “no effect”. Also, in the data set on plasma GIP, the “Significance of plasma GIP increase (in words)” value is listed as “only increased plasma GIP significantly in one of the three experiments”.

Source of the values: PMC4314522 (Molecular Metabolism, 2014).
